Broadly, the Cmax is the peak of the concentration-time curve. A word on the Tmax: it is the time from dosing to the highest level. What is called AUC is concentration integrated over time. Low readings indicate less exposure, high ones more exposure. As usually defined, the half-life is how long it takes for the measured level to halve. For orientation: bioavailability means dose-corrected exposure relative to a reference, in per cent. Lower therefore signals little systemic uptake.

Results on two compounds are retold here after ChEMBL document CHEMBL1250460, “Rational conversion of noncontinuous active region in proteins into a small orally bioavailable macrocyclic drug-like molecule: the HIV-1 CD4:gp120 paradigm” (Bioorg Med Chem, 2010).

One series relates to HeLa. Kind of series: Inhibition of HIV1 gp120 binding to CD4 assessed as inhibition of CD4 expressing human HeLa cells by MAGI assay. It counts as cell-based. The following applies: Human immunodeficiency virus 1. The procedure, abridged:
(§1)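 MAGI assay: HeLa-CD4+ beta-gal cells seeded at 15 × 10³ per well, infected with HIV-1 HXB2 with or without inhibitor in the presence of DEAE-dextran. Two days after infection, cells fixed in 1% formaldehyde/0.2% glutaraldehyde in PBS. Stained with ferro/ferricyanide (4 mM each), 2 mM MgCl₂ and 0.4 mg/mL X-Gal. Blue cells counted by light microscopy.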

Series [1] concerns Human immunodeficiency virus 1. As to the kind of experiment: Antiviral activity against HIV1 assessed as reduction in infection. It counts as functional. The procedure, abridged:
as §1

Series [2] is described as follows: Cmax in Wistar rat at 10 mg/kg, po. It counts as ADME, organism-based. The arrangement: dose 10 mg/kg, route oral. As to conditions: in vivo. The procedure, abridged: (§2)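 Conscious male Wistar rats (275 ± 20 g, n = 5 per route) with jugular vein cannula implanted 24 h before dosing. Given 1 mg/kg IV bolus or 10 mg/kg by oral gavage, dissolved in water. Heparinized blood sampled at several times up to 24 h. Plasma separated by centrifugation (4000 g, 5 min, 4 °C), stored at −70 °C. Parameters from noncompartmental analysis.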

A short description of series [3]: Cmax in Wistar rat at 1 mg/kg, iv. The following applies: in vivo. Set-up: dose 1 mg/kg, route intravenous. The series is classed as ADME, organism-based. The procedure, abridged: as §2
The nature of series [4]: Tmax in Wistar rat at 10 mg/kg, po. The series is classed as ADME, organism-based. The arrangement: dose 10 mg/kg, route oral. The following applies: in vivo. An outline of the steps: as §2
Series [5] can be described thus: Tmax in Wistar rat at 1 mg/kg, iv. The series is classed as ADME, organism-based. As to conditions: in vivo. The arrangement: dose 1 mg/kg, route intravenous. The procedure, abridged:
as §2

Series [6] relates to Rattus norvegicus. As to the kind of experiment: AUC in Wistar rat at 10 mg/kg, po. It counts as ADME, organism-based, Plasma. The arrangement: dose 10 mg/kg, route oral. The following applies: in vivo. An outline of the steps:
as §2

Series [7] deals with Rattus norvegicus. Kind of series: Volume of distribution at steady state in Wistar rat at 10 mg/kg, po. The series is classed as ADME, organism-based. Set-up: dose 10 mg/kg, route oral. The following applies: in vivo. An outline of the steps:
as §2

A short description of series [8]: Half life in Wistar rat at 10 mg/kg, po. The series is classed as ADME, organism-based. The arrangement: dose 10 mg/kg, route oral. The following applies: in vivo. An outline of the steps:
as §2

A short description of series [9]: Oral bioavailability in Wistar rat at 10 mg/kg. The following applies: in vivo. The series is classed as ADME, organism-based. An outline of the steps:
as §2

The structures appear in SMILES notation. Calls of active or inactive are those of the source. The calls are words filed in the database; no cut-off is given here.

On to `N=C(N)NCCCC1NC(=O)CCCCCC(=O)NC(Cc2ccc(O)cc2)CN(CC(N)=O)C1=O` (stereo unspecified), for which the inhibition result in the series on HeLa is “inactive”.
As for `N=C(N)NCCCC1NC(=O)CCCCCC(=O)NC(Cc2ccccc2)CN(CC(N)=O)C1=O` (stereo unspecified), the inhibition result in the series on HeLa is “Active”. For the same compound, the “inhibition (INH)” value in series [1] is listed as 80%. For the same compound, the Cmax in series [2] came out at 866 ng/mL; in series [3], 102 ng/mL. The time to peak (Tmax) in [4] was 18 min; in [5], 5 min. In addition, the exposure (AUC) in the series on Rattus norvegicus [6] was 21770 ng·min/mL. Moreover, in the series with Rattus norvegicus [7], the Vdss was found to be 0.6 L/kg. Further, in [8], the half-life turned out to be 73 min. The compound further came in with a bioavailability in series [9] of 10%.
